Activity calls are given as the source filed them. The calls are words filed in the database; no cut-off is given here.
What was measured:
RAW264.7 [1] = assay: Inhibition of LPS-induced IL6 production in mouse RAW264.7 cells at 10 uM preincubated for 30 mins prior to LPS challenge measured after 24 hrs by ELISA; assay type: functional
In short: (§1)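 RAW 264.7 cells (ATCC) were grown in DMEM with 10% FBS and penicillin/streptomycin at 37 °C, 5% CO2. Cells were seeded at 400,000/well and incubated for 24 h, pretreated with compound for 30 min, then given 0.5 µg/mL LPS for 24 h. Medium TNF-α or IL-6 was measured by ELISA and normalized to total protein of viable cell pellets.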

RAW264.7 [2] = assay: Inhibition of LPS-induced TNF-alpha production in mouse RAW264.7 cells at 10 uM preincubated for 30 mins prior to LPS challenge measured after 24 hrs by ELISA; assay type: functional; in short: as §1
RAW264.7 [3] = assay: Inhibition of LPS-induced IL6 production in mouse RAW264.7 cells preincubated for 30 mins prior to LPS challenge measured after 24 hrs by ELISA; assay type: functional, cell-based; in short: as §1
RAW264.7 [4] = assay: Inhibition of LPS-induced TNF-alpha production in mouse RAW264.7 cells preincubated for 30 mins prior to LPS challenge measured after 24 hrs by ELISA; assay type: functional, cell-based; in short: as §1
[5] = Mus musculus, RAW264.7, read-out: IC50

SMILES	inhibition at 10 µM (RAW264.7 [1])	inhibition at 10 µM (RAW264.7 [2])	other results
O=C(Nc1ccccc1)c1cc2cc([N+](=O)[O-])ccc2[nH]1	49.6%	17.5%	
O=C(Nc1ccc(OCc2ccccc2)c(Cl)c1)c1cc2cc([N+](=O)[O-])ccc2[nH]1	21.5%		inhibition (RAW264.7 [2]): inactive
O=C(Nc1ccc(OCc2cccc(F)c2)c(Cl)c1)c1cc2cc([N+](=O)[O-])ccc2[nH]1			inhibition (RAW264.7 [1]): inactive; inhibition (RAW264.7 [2]): inactive
COc1cccc(COc2ccc(NC(=O)c3cc4cc([N+](=O)[O-])ccc4[nH]3)cc2Cl)c1	21.9%		inhibition (RAW264.7 [2]): inactive
O=C(Nc1ccc(OCc2cc(F)cc(F)c2)cc1)c1cc2cc([N+](=O)[O-])ccc2[nH]1	11.2%		inhibition (RAW264.7 [2]): inactive
Cc1ccc(C)c(COc2ccc(NC(=O)c3cc4cc([N+](=O)[O-])ccc4[nH]3)cc2Cl)c1	24.9%	2.89%	
O=C(Nc1ccc(OCc2ccc(C(F)(F)F)cc2)c(Cl)c1)c1cc2cc([N+](=O)[O-])ccc2[nH]1	29.2%		inhibition (RAW264.7 [2]): inactive
CN1CCN(c2ccc(NC(=O)c3cc4cc(N)ccc4n3Cc3ccc(C(F)(F)F)cc3)cc2)CC1			IC50 (RAW264.7 [3]; raw264.7): Not Active; IC50 (RAW264.7 [4]; raw264.7): Not Active
O=C(Nc1ccc(OCc2c(Cl)cccc2Cl)c(Cl)c1)c1cc2cc([N+](=O)[O-])ccc2[nH]1	29.8%		inhibition (RAW264.7 [2]): inactive
CN1CCN(c2ccc(NC(=O)c3cc4cc([N+](=O)[O-])ccc4n3Cc3cccc(F)c3)cc2)CC1	86.4%	22.8%	
CN1CCN(c2ccc(NC(=O)c3cc4cc([N+](=O)[O-])ccc4n3Cc3c(Cl)cccc3Cl)cc2)CC1	93.3%	52.7%	
O=C(Nc1ccc(OCc2ccc(Cl)cc2)cc1)c1cc2cc([N+](=O)[O-])ccc2[nH]1	4.28%		inhibition (RAW264.7 [2]): inactive
CC(C)=CCOc1ccc(NC(=O)c2cc3cc([N+](=O)[O-])ccc3[nH]2)cc1	56.5%	38.6%	
CCC(=O)Nc1ccc2c(c1)cc(C(=O)Nc1ccc(N3CCN(C)CC3)cc1)n2Cc1ccc(C(F)(F)F)cc1			IC50 (RAW264.7 [3]; [5]): 3.33 µM; IC50 (RAW264.7 [4]; [5]): 4.1 µM
CN1CCN(c2ccc(NC(=O)c3cc4cc([N+](=O)[O-])ccc4n3Cc3ccc(Br)cc3)cc2)CC1	93%	31.1%	
C=CC(=O)Nc1ccc2c(c1)cc(C(=O)Nc1ccc(N3CCN(C)CC3)cc1)n2Cc1ccc(C(F)(F)F)cc1			IC50 (RAW264.7 [3]; [5]): 6.28 µM; IC50 (RAW264.7 [4]; [5]): 1.05 µM
Cc1cc2cc(NC(=O)c3cc4cc([N+](=O)[O-])ccc4[nH]3)ccc2[nH]1	37%	7.53%	
COc1ccc(COc2ccc(NC(=O)c3cc4cc([N+](=O)[O-])ccc4[nH]3)cc2Cl)cc1	24.8%		inhibition (RAW264.7 [2]): inactive
C=CCn1c(C(=O)Nc2ccc(N3CCN(C)CC3)cc2)cc2cc([N+](=O)[O-])ccc21	58.2%	12.7%	

SMILES	inhibition at 10 µM (RAW264.7 [1])	inhibition at 10 µM (RAW264.7 [2])	other results
CN1CCN(c2ccc(NC(=O)c3cc4cc([N+](=O)[O-])ccc4[nH]3)cc2)CC1	91%	62.5%	
CN1CCN(c2ccc(NC(=O)c3cc4cc(NC(=O)CCl)ccc4n3Cc3ccc(C(F)(F)F)cc3)cc2)CC1			IC50 (RAW264.7 [3]; [5]): 2.99 µM; IC50 (RAW264.7 [4]; [5]): 6.03 µM
COc1cc(COc2ccc(NC(=O)c3cc4cc([N+](=O)[O-])ccc4[nH]3)cc2Cl)cc(OC)c1	29%	7.67%	
COc1cc(NC(=O)c2cc3cc([N+](=O)[O-])ccc3[nH]2)cc(OC)c1OC	62.3%	45.8%	
O=C(Nc1ccc(OCc2cccc(F)c2)cc1)c1cc2cc([N+](=O)[O-])ccc2[nH]1	4.42%		inhibition (RAW264.7 [2]): inactive
CN1CCN(c2ccc(NC(=O)c3cc4cc([N+](=O)[O-])ccc4n3C)cc2)CC1	87.2%	16%	
CN1CCN(c2ccc(NC(=O)c3cc4cc([N+](=O)[O-])ccc4n3Cc3ccc(Cl)cc3)cc2)CC1	97.2%	67%	
COc1cc(NC(=O)c2cc3cc([N+](=O)[O-])ccc3[nH]2)cc(OC)c1	31.3%	17.2%	
COc1ccc(Cn2c(C(=O)Nc3ccc(N4CCN(C)CC4)cc3)cc3cc([N+](=O)[O-])ccc32)cc1	64.3%	41.4%	
O=C(NCCc1ccccc1)c1cc2cc([N+](=O)[O-])ccc2[nH]1	8.71%	2.58%	
COc1ccc(CCNC(=O)c2cc3cc([N+](=O)[O-])ccc3[nH]2)cc1	11.8%	9.75%	
O=C(Nc1ccc(N2CCOCC2)cc1)c1cc2cc([N+](=O)[O-])ccc2[nH]1	38%	18%	
COc1ccc(NC(=O)c2cc3cc([N+](=O)[O-])ccc3[nH]2)cc1	52.8%	8.17%	
CCOc1ccc(NC(=O)c2cc3cc([N+](=O)[O-])ccc3[nH]2)cc1	41.1%	33.8%	
COc1ccc2c(c1)c(CC(=O)O)c(C)n2C(=O)c1ccc(Cl)cc1 [INDOMETHACIN]	53.6%	24.1%	
CN1CCN(c2ccc(NC(=O)c3cc4cc([N+](=O)[O-])ccc4n3Cc3ccc(C(F)(F)F)cc3)cc2)CC1	98.7%	75.1%	IC50 (RAW264.7 [3]; [5]): 5.09 µM; IC50 (RAW264.7 [4]; [5]): 2.74 µM
Cc1ccc(COc2ccc(NC(=O)c3cc4cc([N+](=O)[O-])ccc4[nH]3)cc2)cc1	1.98%		inhibition (RAW264.7 [2]): inactive
CN1CCN(c2ccc(NC(=O)c3cc4cc(NS(C)(=O)=O)ccc4n3Cc3ccc(C(F)(F)F)cc3)cc2)CC1			IC50 (RAW264.7 [3]; [5]): 4.91 µM; IC50 (RAW264.7 [4]; [5]): 1.97 µM
